Measurements taken from paper PMC9052575 (RSC Advances, 2020).
Like-named read-outs stand apart in the source and are kept apart here.

Assays:
MCF-7 cells = assay: MTT anti-proliferative assay, MCF-7; type: cell-based, human; details: for IC50: read-out: IC50 against MCF-7 cells
MDA-MB-231 cells = assay: MTT anti-proliferative assay, MDA-MB-231; type: cell-based, human; details: read-out: IC50 against MDA-MB-231 cells
HEK-293 cells = assay: MTT toxicity assay, normal/non-tumor HEK-293 cells; type: cell-based; details: Homo sapiens, HEK293, read-out: IC50 against HEK-293 cells
Summary of the method: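 HEK-293 cells seeded at 5000 cells/well in triplicate. After 24 h, exposed for 24 h at 37 °C and 5% CO2 to test compound at 1–100 μM, diluted in complete DMEM. MTT (5 mg mL−1 stock in PBS) added for 2 h, then 10% SDS/10 mM HCl for 16 h at 37 °C. OD read at 570 nm.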

[1] = MTT assay, 24 hours treatment, 1-100 μM

Row | Structure (SMILES) | IC50 (MCF-7 cells; Homo sapiens, MCF7, 24 h) | IC50 (MDA-MB-231 cells; Homo sapiens, MDA-MB-231, 24 h) | IC50 (MCF-7 cells; [1]) | IC50 (MDA-MB-231 cells; [1]) | IC50 against MCF-7 cells (MCF-7 cells; [1]) | IC50 (HEK-293 cells)
1 | COc1ccc(/C=C/C(=O)c2ccc(OCc3cn(CCN4C(=O)c5cccc6cccc(c56)C4=O)nn3)cc2)cc1 [12b, (E)-2-(2-(4-((4-(3-(4-Methoxyphenyl)acryloyl)phenoxy)methyl)-1H-1,2,3-triazol-1-yl)ethyl)-1H-benzo[de]isoquinoline-1,3(2H)-dione] | > 100 µM | > 100 µM |  |  |  | 
2 | CC1=CC(=O)c2c(O)cccc2C1=O [Plumbagin, reference compound] | 3.5 µM |  |  |  |  | 
3 | CC(=O)N1N=C(c2ccc(OCc3cn(C(C)CN4C(=O)c5cccc6cccc(c56)C4=O)nn3)cc2)CC1[c-]1cccc1.[Fe+2].c1cc[cH-]c1 (stereo not shown) [15b, 2-(2-(4-((4-(1-Acetyl-5-ferrocenyl-4,5-dihydro-1H-pyrazol-3-yl)phenoxy)methyl)-1H-1,2,3-triazol-1-yl)propyl)-1H-benzo[de]isoquinoline-1,3(2H)-dione] |  |  | > 100 µM | > 100 µM |  | 
4 | COc1ccc(OC)c(/C=C/C(=O)c2ccc(OCc3cn(CCCN4C(=O)c5cccc6cccc(c56)C4=O)nn3)cc2)c1 [12g, (E)-2-(3-(4-((4-(3-(2,5-Dimethoxyphenyl)acryloyl)phenoxy)methyl)-1H-1,2,3-triazol-1-yl)propyl)-1H-benzo[de]isoquinoline-1,3(2H)-dione] | > 100 µM | > 100 µM |  |  |  | 
5 | O=C(/C=C/c1ccc([N+](=O)[O-])cc1)c1ccc(OCc2cn(CCN3C(=O)c4cccc5cccc(c45)C3=O)nn2)cc1 [12d, (E)-2-(2-(4-((4-(3-(4-Nitrophenyl)acryloyl)phenoxy)methyl)-1H-1,2,3-triazol-1-yl)ethyl)-1H-benzo[de]isoquinoline-1,3(2H)-dione] | > 100 µM | > 100 µM |  |  |  | 
6 | CC(=O)N1N=C(c2ccc(OCc3cn(CCCN4C(=O)c5cccc6cccc(c56)C4=O)nn3)cc2)CC1c1ccccc1 (stereo not shown) [13e, 2-(3-(4-((4-(1-Acetyl-5-phenyl-4,5-dihydro-1H-pyrazol-3-yl)phenoxy)methyl)-1H-1,2,3-triazol-1-yl)propyl)-1H-benzo[de]isoquinoline-1,3(2H)-dione] | > 100 µM | > 100 µM |  |  |  | 
7 | CC(=O)N1N=C(c2ccc(OCc3cn(CCCN4C(=O)c5cccc6cccc(c56)C4=O)nn3)cc2)CC1c1ccc([N+](=O)[O-])cc1 (stereo not shown) [13h, 2-(3-(4-((4-(1-Acetyl-5-(4-nitrophenyl)-4,5-dihydro-1H-pyrazol-3-yl)phenoxy)methyl)-1H-1,2,3-triazol-1-yl)propyl)-1H-benzo[de]isoquinoline-1,3(2H)-dione] | > 100 µM | > 100 µM |  |  |  | 
8 | COc1ccc(/C=C/C(=O)c2ccc(OCc3cn(CCCN4C(=O)c5cccc6cccc(c56)C4=O)nn3)cc2)cc1 [12f, (E)-2-(3-(4-((4-(3-(4-Methoxyphenyl)acryloyl)phenoxy)methyl)-1H-1,2,3-triazol-1-yl)propyl)-1H-benzo[de]isoquinoline-1,3(2H)-dione] | > 100 µM | > 100 µM |  |  |  | 
9 | O=C(/C=C/c1ccc([N+](=O)[O-])cc1)c1ccc(OCc2cn(CCCN3C(=O)c4cccc5cccc(c45)C3=O)nn2)cc1 [12h, (E)-2-(3-(4-((4-(3-(4-nitrophenyl)acryloyl)phenoxy)methyl)-1H-1,2,3-triazol-1-yl)propyl)-1H-benzo[de]isoquinoline-1,3(2H)-dione] | > 100 µM | > 100 µM |  |  |  | 
10 | CC(=O)N1N=C(c2ccc(OCc3cn(CCN4C(=O)c5cccc6cccc(c56)C4=O)nn3)cc2)CC1[c-]1cccc1.[Fe+2].c1cc[cH-]c1 (stereo not shown) [15a, 2-(2-(4-((4-(1-Acetyl-5-ferrocenyl-4,5-dihydro-1H-pyrazol-3-yl)phenoxy)methyl)-1H-1,2,3-triazol-1-yl)ethyl)-1H-benzo[de]isoquinoline-1,3(2H)-dione] |  |  | > 100 µM | > 100 µM |  | 
11 | O=C(/C=C/[c-]1cccc1)c1ccc(OCc2cn(CCN3C(=O)c4cccc5cccc(c45)C3=O)nn2)cc1.[Fe+2].c1cc[cH-]c1 [14a, (E)-2-(2-(4-((4-(3-Ferrocenyl-acryloyl)phenoxy)methyl)-1H-1,2,3-triazol-1-yl)ethyl)-1H-benzo[de]isoquinoline-1,3(2H)-dione] |  |  | > 100 µM | > 100 µM |  | 
12 | CC(=O)N1N=C(c2ccc(OCc3cn(CCN4C(=O)c5cccc6cccc(c56)C4=O)nn3)cc2)CC1c1ccc([N+](=O)[O-])cc1 (stereo not shown) [13d, 2-(2-(4-((4-(1-Acetyl-5-(4-nitrophenyl)-4,5-dihydro-1H-pyrazol-3-yl)phenoxy)methyl)-1H-1,2,3-triazol-1-yl)ethyl)-1H-benzo[de]isoquinoline-1,3(2H)-dione] | > 100 µM | > 100 µM |  |  |  | 
13 | O=C(C=Cc1ccccc1)c1ccc(OCc2cn(CCCN3C(=O)c4cccc5cccc(c45)C3=O)nn2)cc1 [12e, 2-(3-(4-((4-Cinnamoylphenoxy)methyl)-1H-1,2,3-triazol-1-yl)propyl)-1H-benzo[de]isoquinoline-1,3(2H)-dione] | > 100 µM | > 100 µM |  |  |  | 
14 | CC(CN1C(=O)c2cccc3cccc(c23)C1=O)n1cc(COc2ccc(C(=O)/C=C/[c-]3cccc3)cc2)nn1.[Fe+2].c1cc[cH-]c1 (stereo not shown) [14b, (E)-2-(2-(4-((4-(3-Ferrocenyl-acryloyl)phenoxy)methyl)-1H-1,2,3-triazol-1-yl)propyl)-1H-benzo[de]isoquinoline-1,3(2H)-dione] |  |  | > 100 µM | > 100 µM |  | 
15 | COc1ccc(OC)c(/C=C/C(=O)c2ccc(OCc3cn(CCN4C(=O)c5cccc6cccc(c56)C4=O)nn3)cc2)c1 [12c, (E)-2-(2-(4-((4-(3-(2,5-Dimethoxyphenyl)acryloyl)phenoxy)methyl)-1H-1,2,3-triazol-1-yl)ethyl)-1H-benzo[de]isoquinoline-1,3(2H)-dione] | > 100 µM | > 100 µM |  |  |  | 
16 | COc1ccc(OC)c(C2CC(c3ccc(OCc4cn(CCN5C(=O)c6cccc7cccc(c67)C5=O)nn4)cc3)=NN2C(C)=O)c1 (stereo not shown) [13c, 2-(2-(4-((4-(1-Acetyl-5-(2,5-dimethoxyphenyl)-4,5-dihydro-1H-pyrazol-3-yl)phenoxy)methyl)-1H-1,2,3-triazol-1-yl)ethyl)-1H-benzo[de]isoquinoline-1,3(2H)-dione] | > 100 µM | > 100 µM |  |  |  | 
17 | COc1ccc(C2CC(c3ccc(OCc4cn(CCN5C(=O)c6cccc7cccc(c67)C5=O)nn4)cc3)=NN2C(C)=O)cc1 (stereo not shown) [13b, 2-(2-(4-((4-(1-Acetyl-5-(4-methoxyphenyl)-4,5-dihydro-1H-pyrazol-3-yl)phenoxy)methyl)-1H-1,2,3-triazol-1-yl)ethyl)-1H-benzo[de]isoquinoline-1,3(2H)-dione] | > 100 µM | > 100 µM |  |  |  | 
18 | CC(=O)N1N=C(c2ccc(OCc3cn(CCN4C(=O)c5cccc6cccc(c56)C4=O)nn3)cc2)CC1c1ccccc1 (stereo not shown) [13a, 2-(2-(4-((4-(1-Acetyl-5-phenyl-4,5-dihydro-1H-pyrazol-3-yl)phenoxy)methyl)-1H-1,2,3-triazol-1-yl)ethyl)-1H-benzo[de]isoquinoline-1,3(2H)-dione] | > 100 µM | > 100 µM |  |  |  | 
19 | COc1ccc(OC)c(C2CC(c3ccc(OCc4cn(CCCN5C(=O)c6cccc7cccc(c67)C5=O)nn4)cc3)=NN2C(C)=O)c1 (stereo not shown) [13g, 2-(3-(4-((4-(1-Acetyl-5-(2,5-dimethoxyphenyl)-4,5-dihydro-1H-pyrazol-3-yl)phenoxy)methyl)-1H-1,2,3-triazol-1-yl)propyl)-1H-benzo[de]isoquinoline-1,3(2H)-dione] | 62.2 µM | > 100 µM |  |  | moderate cytotoxicity | > 100 µM
20 | COc1ccc(C2CC(c3ccc(OCc4cn(CCCN5C(=O)c6cccc7cccc(c67)C5=O)nn4)cc3)=NN2C(C)=O)cc1 (stereo not shown) [13f, 2-(3-(4-((4-(1-Acetyl-5-(4-methoxyphenyl)-4,5-dihydro-1H-pyrazol-3-yl)phenoxy)methyl)-1H-1,2,3-triazol-1-yl)propyl)-1H-benzo[de]isoquinoline-1,3(2H)-dione] | 98.1 µM | > 100 µM |  |  | moderate cytotoxicity | > 100 µM
